Source: ChEMBL document CHEMBL1149327, “Punaglandins, chlorinated prostaglandins, function as potent Michael receptors to inhibit ubiquitin isopeptidase activity” (J Med Chem, 2004)

Columns and labels:
Format in all cases: functional, cell-based
[1] = system: HCT cell line; experiment: Cytotoxicity against wild type p53 gene in human colon tumor 116 (HCT 116) cell lines was determined
Outline: (§1)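 HCT 116 wild-type and isogenic p53- or p21-disrupted lines (McCoy's 5A, 10% FBS) seeded at 3.0 × 10^3/well, adhered 24 h, then treated at varying concentrations for 48 h, eight replicates, DMSO controls. Viability by MTS, absorbance 490 nm after 2–3 h, expressed as % of same-plate DMSO control; EC50 fitted from log concentration–response curve; done twice.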

[2] = system: HCT cell line; experiment: Cytotoxicity against wild type p53-l- gene in human colon tumor 116 (HCT 116) cell lines was determined; outline: as §1
[3] = system: HCT cell line; experiment: Cytotoxicity against wild type p21-l- gene in human colon tumor 116 (HCT 116) cell lines was determined; outline: as §1
[4] = system: HCT cell line; experiment: Cytotoxicity against wild type p21 gene in human colon tumor 116 (HCT 116) cell lines was determined; outline: as §1
[5] = system: RKO; experiment: Cytotoxicity against human RKO cell line
Outline: (§2)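 RKO and RKO-E6 cells (DMEM, 10% FBS, 37 °C, 5% CO2) seeded at 5.0 × 10^3/well, adhered 24 h, then exposed to varying concentrations for 48 h, eight replicates, DMSO controls. MTS conversion read at 490 nm after 2–3 h; growth as % of same-plate DMSO control; EC50 from concentration–response curve. Assay run twice.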

[6] = system: RKO; experiment: Cytotoxicity against human RKO-E6 cell line; conditions: RKOE6; outline: as §2

Structure (SMILES)	EC50 [1]	EC50 [2]	EC50 [3]	EC50 [4]	EC50 [5]	EC50 [6]
CCCCC/C=C\C[C@@]1(O)C=C(Cl)C(=O)[C@@H]1[C@@H](OC(C)=O)[C@H](OC(C)=O)[C@H](CCCC(=O)OC)OC(C)=O	40 nM	40 nM	40 nM	47 nM		
CCCCC/C=C\C[C@@]1(O)C=C(Cl)C(=O)[C@@H]1C[C@H](OC(C)=O)[C@H](CCCC(=O)OC)OC(C)=O	340 nM	360 nM	320 nM	330 nM	440 nM	470 nM
CC/C=C/C/C=C\C[C@@]1(O)C=C(Cl)C(=O)/C1=C/[C@H](OC(C)=O)[C@H](CCCC(=O)OC)OC(C)=O	320 nM	370 nM	300 nM	290 nM		
CCCCC/C=C\C[C@@]1(O)C=C(Cl)C(=O)/C1=C/[C@H](OC(C)=O)[C@H](CCCC(=O)OC)OC(C)=O [PUNAGLANDIN 4]	330 nM	350 nM	280 nM	340 nM	310 nM	370 nM
